TRPC6 activator: mouse TRPC6 channel activators, primary screen, cell-based, HEK293, membrane potential dye; AID 2550, 2010; HEK293-TRPC6 membrane potential dye fluorescence; active compounds read high; actives 0.13% (n = 310,000); B-score at 10 µM;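 active means B-score of the integrated fluorescence ratio above library mean plus 3 SD, and starting fluorescence ratio within library mean plus 5 SD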;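 further: higher score means more depolarization so channel activation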
DSG3 Ab inh: inhibitors of pemphigus antibody binding to DSG3, primary screen, biochemical, bead-based, flow cytometry, scFv-GFP | binding (percent of control), % at 10 µM | DSG3-coupled beads, scFv-anti-DSG3-GFP binding; active compounds read low | actives 0.48% (n = 310,000);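 active means binding more than 3 SD below its plate's average and above zero; inconclusive means below that plate limit but binding exactly zero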;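 further: hits lower antibody fragment binding to DSG3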
Target sequence (P32926 whole entry, looked up, the tested form may be a part): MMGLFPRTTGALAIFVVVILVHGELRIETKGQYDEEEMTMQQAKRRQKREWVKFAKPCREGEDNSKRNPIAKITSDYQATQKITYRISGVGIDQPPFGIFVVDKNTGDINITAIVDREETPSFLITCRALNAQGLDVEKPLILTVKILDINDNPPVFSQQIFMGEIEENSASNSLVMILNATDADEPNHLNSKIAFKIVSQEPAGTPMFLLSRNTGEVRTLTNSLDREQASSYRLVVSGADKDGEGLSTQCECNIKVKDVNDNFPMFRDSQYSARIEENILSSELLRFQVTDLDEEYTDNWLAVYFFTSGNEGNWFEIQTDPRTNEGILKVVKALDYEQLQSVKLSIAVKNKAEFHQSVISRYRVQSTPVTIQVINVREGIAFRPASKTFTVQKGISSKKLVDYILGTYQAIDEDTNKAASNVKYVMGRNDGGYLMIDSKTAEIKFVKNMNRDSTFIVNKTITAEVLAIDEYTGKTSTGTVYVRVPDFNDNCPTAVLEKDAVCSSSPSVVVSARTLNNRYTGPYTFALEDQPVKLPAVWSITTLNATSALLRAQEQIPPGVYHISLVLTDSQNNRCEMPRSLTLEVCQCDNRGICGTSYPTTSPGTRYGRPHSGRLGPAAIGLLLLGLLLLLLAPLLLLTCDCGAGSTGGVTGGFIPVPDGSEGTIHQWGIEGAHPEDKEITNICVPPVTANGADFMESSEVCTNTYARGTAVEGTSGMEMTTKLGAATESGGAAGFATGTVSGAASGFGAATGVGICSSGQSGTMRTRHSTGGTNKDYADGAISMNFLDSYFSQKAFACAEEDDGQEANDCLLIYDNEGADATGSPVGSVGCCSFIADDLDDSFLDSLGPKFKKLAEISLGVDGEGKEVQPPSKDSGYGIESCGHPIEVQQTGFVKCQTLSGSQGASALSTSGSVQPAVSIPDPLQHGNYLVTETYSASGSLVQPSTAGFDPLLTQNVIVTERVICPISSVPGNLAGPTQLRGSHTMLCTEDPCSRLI
TRPC4 agonist: activators of mouse TRPC4 channel, primary screen, Fluo4 calcium, HEK293 TRPC4beta/mu-opioid cells; Short transient receptor potential channel 4 (Mus musculus), Q9QUQ5; Fluo4 calcium fluorescence; active compounds read high; B-score at 10 µM; actives 0.49% (n = 310,000);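 active means B-score above 5 SD of library B-scores, and initial fluorescence ratio not above library mean plus 5 SD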;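 further: positive B-score marks a calcium rise read as TRPC4 activation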
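Incubation: 45 min room-temperature Fluo4 loading, 110 s read / System: HEK293 cells stably co-expressing mouse TRPC4beta and mu-opioid receptor / Signal: Fluo4 fluorescence, kinetic / Control set: buffer (low) and maximal DAMGO (high) / Measure: integrated baseline-normalised fluorescence ratio, converted to per-well B score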
TRPC4 potent: positive allosteric modulators of TRPC4, primary screen, cell-based, mouse TRPC4beta, HEK293 mu-opioid, Fluo-4 calcium | Short transient receptor potential channel 4 (Mus musculus), Q9QUQ5 | DAMGO EC20, Fluo-4 Ca2+ flux; active compounds read high | B-score at 10 µM | actives 0.42% (n = 310,000) | AID 2227, 2009;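 active means B-score of calcium response area above 5 SD of library B-scores, with initial fluorescence ratio within 5 SD of library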;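 further: B-score of integrated fluorescence ratio over time as area under calcium response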
TRPC4 block: inhibitors of mouse TRPC4 channel, primary screen, Fluo4 calcium, HEK293 TRPC4beta/mu-opioid cells; B-score at 10 µM; AID 2247, 2010; DAMGO-evoked Fluo4 calcium flux; active compounds read low; Short transient receptor potential channel 4 (Mus musculus), Q9QUQ5; actives 0.39% (n = 300,000);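 active means B-score over 3 SD under the library average, no early fluorescence shift, positive overall ratio signal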
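test system = HEK293 cells with stable TRPC4beta plus mu-opioid receptor expression | detection = Fluo4 Ca2+ flux fluorescence | read-out = integrated fluorescence ratio relative to baseline, converted to per-well B score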
TRPC6 inhibitor: mouse TRPC6 channel inhibitors, primary screen, cell-based, HEK293, membrane potential dye | B-score at 10 µM | AID 2553, 2010 | actives 1.1% (n = 310,000) | ACh-evoked depolarization; active compounds read low;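 active means B-score under library mean minus 3 SD, initial fluorescence not abnormally high, positive integrated signal ratio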;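 further: B-score derived from integrated fluorescence ratio over the kinetic read; more negative B-score means stronger inhibition of depolarization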
TRPC4 spec 2: second selectivity test of TRPC6 inhibitors: effect on mouse TRPC4; shares compounds with TRPC6 inhibitor; HEK293 TRPC4/MOR, membrane potential dye fluorescence; channel activated by saturating DAMGO dose; inhibition, % at 10 µM; actives 42% (n = 920); AID 2776;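 active means compounds whose fluorescence signal differed from control wells by over 3 SD, either direction, in both duplicate plates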
TRPC4 spec: mouse TRPC4 modulation by TRPC6 hits, confirmation, selectivity assay for TRPC6 inhibitor project, cell-based, HEK293 TRPC4/mu-opioid, membrane potential dye | actives 61% (n = 920) | activity change, negative = inhibition, % at 10 µM | AID 2777, 2010 | membrane potential fluorescence | shares compounds with TRPC6 inhibitor;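 active means rise or fall in signal beyond 3 SD of buffer-only wells in both replicate plates, either sign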;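 further: integrated kinetic ratio of fluorescence range over baseline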
HEK293 MPD ctr 2-1: nonspecific membrane potential effects, parental HEK293, confirmation, counter-screen for TRPC6 inhibitor project, cell-based, second counter screen | shares compounds with TRPC6 inhibitor | parental HEK293 membrane potential dye fluorescence; maximal acetylcholine challenge after compound addition | signal change vs control, % at 10 µM | actives 31% (n = 920);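 active means membrane potential signal moving either way by over 3 SD of the maximum-effect control, in both duplicate plates, meaning non-specific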
HEK293 MPD ctr-1: membrane potential modulation in parental HEK293, confirmation, counter-screen for TRPC6 inhibitor project, cell-based; shares compounds with TRPC6 inhibitor; parental HEK293 membrane potential dye fluorescence; membrane potential signal change, % at 10 µM; actives 60% (n = 920);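 active means membrane potential signal shifting up or down by more than 3 SD of buffer-only wells, on both duplicate plates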
HEK293 MPD ctr-2: parental HEK293 membrane potential modulation, confirmation, counter-screen for TRPC6 modulator project, cell-based; membrane potential dye fluorescence; shares compounds with TRPC6 inhibitor; membrane potential signal change, % at 10 µM; AID 488924, 2010; actives 51% (n = 2,400);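 active means membrane potential signal moves up or down beyond 5 SD from buffer-only wells, on both duplicate plates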
HEK293 MPD ctr 2-2: second check of TRPC6 modulator effects in parental HEK293 cells. membrane potential dye fluorescence; after compound, maximal acetylcholine stimulation. AID 488926. actives 14% (n = 2,400). shares compounds with TRPC6 inhibitor. inhibition, % at 10 µM;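 active means membrane potential signal drops by more than 5 SD from the mean control signal, in both duplicate plates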;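 further: plate controls were acetylcholine ECmax control wells for no effect and buffer only wells for full effect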
TRPC4 ctr mod: TRPC4 modulation by TRPC6 hit compounds, confirmation, selectivity assay for TRPC6 modulator project, cell-based, HEK293 TRPC4/mu-opioid, membrane potential dye, mouse; percent change from control (negative = decrease, positive = increase), % at 10 µM; actives 69% (n = 2,400); membrane potential fluorescence; shares compounds with TRPC6 inhibitor;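 active means membrane potential signal moved up or down beyond 5 SD of buffer control wells, in both duplicate plates, actives on both sides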;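 further: plate controls were assay buffer wells for no effect and DAMGO maximal-effect wells for full effect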
TRPC4 ctr inh 2: second check of whether TRPC6 modulators also affect mouse TRPC4; HEK293 TRPC4/mu-opioid, membrane potential dye fluorescence; stimulated with maximal-effect DAMGO; AID 488928; inhibition, % at 10 µM; actives 55% (n = 2,400); shares compounds with TRPC6 inhibitor;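 active means drop in membrane potential signal beyond 5 SD of the control wells in both duplicate plates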;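 further: TRPC4 counter screen for TRPC6 hits run under conditions tuned for TRPC6 not TRPC4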
TRPC6 block conf: mouse TRPC6 channel inhibitors, confirmation, HEK293 cells, membrane potential dye, duplicate; shares compounds with TRPC6 inhibitor; ACh-evoked depolarization; actives 43% (n = 3,300); inhibition, % at 10 µM;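 active means fluorescence ratio falls more than 5 SD below the full-stimulation control mean, in both duplicate runs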;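 further: integrated fluorescence ratio of peak minus minimum over baseline after agonist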
TRPC6 act conf: mouse TRPC6 channel activators, confirmation, HEK293 cells, membrane potential dye, duplicate; shares compounds with TRPC6 inhibitor; HEK293-TRPC6 membrane potential dye fluorescence, FDSS; activation, % at 10 µM; actives 11% (n = 2,800);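 active means ratio signal rise beyond 5 SD above unstimulated control wells' mean, seen in both duplicate runs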;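 further: plate controls were buffer EC0 wells for no effect and acetylcholine ECmax response for full effect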
Active calls of the source: *; i = inactive; ? = inconclusive; . = no result given; + = active, no number. An excerpt weighted towards active compounds, which were near 2.5% of everything screened.

SMILES | TRPC6 activator | DSG3 Ab inh | TRPC4 agonist | TRPC4 potent | TRPC4 block | TRPC6 inhibitor | HEK293 MPD ctr-2 | HEK293 MPD ctr 2-2 | TRPC4 ctr mod | TRPC4 ctr inh 2 | TRPC6 block conf | TRPC6 act conf | others
CNC(=O)CC1C(=O)N(c2ccc(F)cc2)C(=S)N1NC(=O)c1ccc(Cl)cc1 (configuration not stated) | i | 88 | i | i | i | -5.6* | i | i | i | i | i | i
CCCCOC(=O)c1ccc(NC(=O)c2ccccc2OC)cc1 | i | 97 | i | i | i | i | . | . | . | . | . | .
O=C(NCCCN1CCOCC1)C1Nc2ccc(OC(F)(F)F)cc2C2C=CCC12 (configuration not stated) | i | 106 | i | i | i | -9.7* | i | i | i | i | i | i
C=CCn1c(O)c(C2=c3ccccc3=NC2=O)sc1=Nc1ccc(O)cc1 | i | 100 | i | i | i | -8* | . | . | . | . | 55%* | i | TRPC4 spec 2=i;TRPC4 spec=-15%*;HEK293 MPD ctr 2-1=i;HEK293 MPD ctr-1=-138%*
Cc1cc(=O)n2c3ccccc3n(CC(O)CN3CCCC3)c2c1C#N (configuration not stated) | i | 96 | i | i | i | -8* | . | . | . | . | 53%* | i | TRPC4 spec 2=68%*;TRPC4 spec=-19%*;HEK293 MPD ctr 2-1=i;HEK293 MPD ctr-1=-280%*
COc1ccc(/C=N/n2c(C)nc3ccccc3c2=O)cc1OC | i | 103 | i | i | i | -6.3* | i | i | i | i | i | i
Cc1ccc(C(=O)N/N=C/c2cccc(OC(=O)/C=C/c3ccco3)c2)cn1 | i | 104 | i | i | i | i | . | . | . | . | . | .
c1ccc(SCc2cn(C[C@H]3CC[C@@H]([C@@H]4CC[C@H](Cn5cc(CSc6ccccc6)nn5)O4)O3)nn2)cc1 | i | 106 | i | i | i | i | . | . | . | . | . | .
Cc1ccc2c(c1)CC(C)N2S(=O)(=O)c1nnc(NC(=O)CC(C)C)s1 (configuration not stated) | i | . | i | i | i | i | . | . | . | . | . | .
O=C1C(NS(=O)(=O)c2ccc(Br)cc2)=C(N2CCCCC2)C(=O)c2ccccc21 | i | 122 | i | i | i | -6.3* | i | i | -20%* | 72%* | i | i
COc1ccccc1N1CCN(C/C=C/c2ccc(N(C)C)cc2)CC1 | i | . | i | i | i | -7.5* | . | . | . | . | i | i | TRPC4 spec 2=68%*;TRPC4 spec=-10%*;HEK293 MPD ctr 2-1=i;HEK293 MPD ctr-1=-247%*
Cc1ccc(-c2ccc(OC(=O)c3ccc(=O)[nH]c3)c(C)c2)cc1 | i | 110 | i | i | i | -5.1* | i | i | i | i | i | i
CCc1ccc2[nH]c(=O)c(C(c3nnnn3Cc3ccc(OC)cc3)N3CCOCC3)cc2c1 (configuration not stated) | i | 94 | i | i | i | i | . | . | . | . | . | .
CN(C)CCCNc1c2c(nc3ccccc13)CCC2 | i | 97 | i | i | i | i | . | . | . | . | . | .
COc1cc(/C=C(\C#N)c2nc3ccccc3o2)ccc1O | 63* | 96 | 78* | i | i | i | + | i | 290%* | i | i | 362%*
O=S(=O)(c1ccc(Cl)cc1)N1CCN(c2ncnc3sccc23)CC1 | . | 100 | . | . | . | . | . | . | . | . | . | .
O=C(NCCc1ccc(Cl)cc1)c1ccc(S(=O)(=O)N2CCCC2)cc1 | i | 122 | i | i | i | i | . | . | . | . | . | .
COc1ccc(-n2nnnc2CNC(=O)C(=O)c2c(C)[nH]c3ccccc23)cc1 | i | 99 | i | i | i | i | . | . | . | . | . | .
CCOC(=O)c1ccccc1NC(=O)CN1C(=O)NC(C)(CCc2ccccc2)C1=O (configuration not stated) | i | 100 | i | i | i | i | . | . | . | . | . | .
CC[n+]1c(/C=C(/C)SC)sc2ccccc21 | i | 131 | i | i | i | -7.5* | -275%* | 82%* | -48%* | 52%* | 67%* | i
COc1ccc([C@@H]2[C@@H]3C(=O)N(C(C)(C)C)C(=O)[C@@H]3[C@]3(Cc4ccccc4)C(=O)N(c4ccc(Br)cc4)C(=O)N23)cc1 | i | 100 | i | i | i | -6.1* | i | i | i | i | i | i
C[C@@H]1CN([C@H](C)CO)C(=O)CCCn2nncc2CO[C@H]1CN(C)Cc1cccc2c1OCCCO2 | . | 100 | . | . | . | . | . | . | . | . | . | .
CC1(C)C(=O)C=C(N2CCCCC2)c2ccccc21 | . | 116 | . | . | . | . | . | . | . | . | . | .

Screening data from PubChem BioAssay.
